Assay [1] relates to SNU-182. Kind of assay: Inhibition of TGFbeta1-induced invasion in human SNU182 cells at 40 uM measured after 48 hrs in presence of (E)-1-(9-Ethyl-9H-carbazol-3-yl)-5-(4-hydroxy-3-methoxyphenyl)pent-1-en-3-one by microscopic method. It is filed as functional, cell-based. An outline of the steps: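 Matrigel invasion chamber: SNU182 cells in the inner chamber received TGF-β1 with or without the mixture for 48 h. Cells on the lower surface stained, imaged at 200×, and counted. Mean±SD of triplicates.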

Assay [2] has as its system SNU-182. The assay can be described thus: Inhibition of TGFbeta1-induced epithelial-mesenchymal transition in human SNU182 cells assessed as reduction in MMP2 activity measured after 48 hrs in presence of (E)-1-(9-Ethyl-9H-carbazol-3-yl)-5-(4-hydroxy-3-methoxyphenyl)pent-1-en-3-one by gelatin zymography assay. The format is functional, cell-based. An outline of the steps: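 Cells serum-starved overnight in 0.2% FBS medium, then left untreated or given TGF-β 5 ng/ml and/or the mixture for 48 h. MMP-2 and MMP-9 activity in conditioned medium determined by gelatin zymography.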

The target in assay [3] is Mothers against decapentaplegic homolog 2 (Homo sapiens) (UniProt Q15796). The assay can be described thus: Inhibition of TGFbeta1-induced SMAD2 phosphorylation in human SNU182 cells at 20 to 40 uM preincubated for 2 hrs followed by TGFbeta1 addition measured after 48 hrs in presence of (E)-1-(9-Ethyl-9H-carbazol-3-yl)-5-(4-hydroxy-3-methoxyphenyl)pent-1-en-3-one by Western blot method. The format is cell-based. A digest of the protocol: (§1)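 SNU182 cells given the mixture (20 and 40 µM) for 2 h, then TGF-β1 5 ng/ml for 48 h. Smad2/3 phosphorylation by Western blot, with total Smad2/3 as loading control.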
Mothers against decapentaplegic homolog 2 (Homo sapiens), sequence (Q15796 whole entry): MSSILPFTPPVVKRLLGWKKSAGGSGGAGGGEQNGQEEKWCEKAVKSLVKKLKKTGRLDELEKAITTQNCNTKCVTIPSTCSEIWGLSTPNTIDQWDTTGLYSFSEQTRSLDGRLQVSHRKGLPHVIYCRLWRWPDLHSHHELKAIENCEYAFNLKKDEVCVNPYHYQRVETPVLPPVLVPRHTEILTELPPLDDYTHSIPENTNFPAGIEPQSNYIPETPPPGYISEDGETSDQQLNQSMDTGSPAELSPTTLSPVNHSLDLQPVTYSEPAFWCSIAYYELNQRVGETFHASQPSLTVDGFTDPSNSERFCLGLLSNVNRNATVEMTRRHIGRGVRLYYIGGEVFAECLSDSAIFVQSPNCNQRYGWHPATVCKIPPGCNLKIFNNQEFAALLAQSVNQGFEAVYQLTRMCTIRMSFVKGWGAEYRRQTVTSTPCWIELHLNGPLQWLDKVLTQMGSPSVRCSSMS
Background: In western blotting, separated proteins are transferred to a membrane and probed.

Assay [4] concerns SNU-182. The assay can be described thus: Inhibition of TGFbeta1-induced migration in human SNU182 cells at 40 uM measured after 48 hrs in presence of (E)-1-(9-Ethyl-9H-carbazol-3-yl)-5-(4-hydroxy-3-methoxyphenyl)pent-1-en-3-one by wound healing assay. The format is functional, cell-based. An outline of the steps: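 Wound healing: SNU182 monolayers at about 90% confluence scratched with a pipette tip and washed. Medium with TGF-β1, with or without 40 µM mixture, then added. Wound imaged at 0 and 48 h; relative motility from cell surface area. Mean±SD of triplicates.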

Assay [5] concerns SNU-182. Kind of assay: Inhibition of TGFbeta1-induced epithelial-mesenchymal transition in human SNU182 cells assessed as reduction in MMP9 mRNA expression at 40 uM preincubated for 2 hrs followed by TGFbeta1 addition measured after 48 hrs by qRT-PCR method. It is filed as functional, cell-based. A digest of the protocol: (§2)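 SNU182 cells pretreated 2 h with single agents (12.5 or 40 µM) or the mixture (20 or 40 µM), then TGF-β 5 ng/ml for 48 h. MMP-2 and MMP-9 mRNA measured by RT-PCR with densitometry and by qRT-PCR, fold change by the 2^-ΔΔCt method. Mean±SD of triplicates.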
In general terms: In qPCR the cycle at which signal appears reflects the starting amount.

Assay [6] deals with SNU-182. Kind of assay: Growth inhibition of human SNU182 cells at <50 uM after 48 hrs by CCK8 assay. It is filed as functional, cell-based. Background: Formazan colour is commonly taken as a measure of viable cells.
Assay [7] deals with SNU-182. The assay can be described thus: Inhibition of TGFbeta1-induced epithelial-mesenchymal transition in human SNU182 cells assessed as reduction in downregulation of E-cadherin expression at 40 uM preincubated for 2 hrs followed by TGFbeta1 addition measured after 48 hrs by Western blot method. It is filed as functional, cell-based. A digest of the protocol: (§3)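 SNU182 cells pretreated 2 h with single agents (12.5 or 40 µM) or the mixture (20 and 40 µM), then stimulated with TGF-β1 5 ng/ml for 48 h. E-cadherin and Snail protein detected by Western blot, with GAPDH as loading control.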

The test system of assay [8] is SNU-182. Kind of assay: Inhibition of TGFbeta1-induced epithelial-mesenchymal transition in human SNU182 cells assessed as reduction in upregulation of Snail expression at 40 uM preincubated for 2 hrs followed by TGFbeta1 addition measured after 48 hrs by Western blot method. It is filed as functional, cell-based. An outline of the steps: as §3
In assay [9] the test system is SNU-182. Kind of assay: Inhibition of TGFbeta1-induced epithelial-mesenchymal transition in human SNU182 cells assessed as reduction in MMP2 mRNA expression at 40 uM preincubated for 2 hrs followed by TGFbeta1 addition measured after 48 hrs by qRT-PCR method. It is filed as functional, cell-based. A digest of the protocol:
as §2

For assay [10], the system named is SNU-182. The assay can be described thus: Inhibition of TGFbeta1-induced epithelial-mesenchymal transition in human SNU182 cells assessed as reduction in MMP2 mRNA expression preincubated for 2 hrs followed by TGFbeta1 addition measured after 48 hrs in presence of (E)-1-(9-Ethyl-9H-carbazol-3-yl)-5-(4-hydroxy-3-methoxyphenyl)pent-1-en-3-one by qRT-PCR method. The format is functional, cell-based. An outline of the steps: as §2

The test system of assay [11] is SNU-182. Kind of assay: Inhibition of TGFbeta1-induced epithelial-mesenchymal transition in human SNU182 cells assessed as reduction in mesenchymal phenotype preincubated for 2 hrs followed by TGFbeta1 addition measured after 48 hrs in presence of zingerone. The format is functional, cell-based. An outline of the steps:
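Cells preincubated 2 h in serum-free medium with the mixture (20 and 40 µM), then treated with TGF-β1 5 ng/ml for 48 h. Morphology (spindle-like, elongated shape, scattering) assessed by microscopy.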

The target of assay [12] is Transcription factor Jun (Homo sapiens) (UniProt P05412). The assay can be described thus: Inhibition of TGFbeta1-induced AP-1 binding activity in human SNU182 cells at 20 to 40 uM measured after 48 hrs in presence of zingerone by luciferase reporter gene assay. It is filed as cell-based. A digest of the protocol:
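SNU182 transfected with pGL4.44-AP-1-RE-Luc or empty pGL4.44, pretreated with the mixture (20 and 40 µM), then stimulated with TGF-β1 or DMSO. Luciferase reporter activity read. Mean±SD of triplicates.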

Assay [13] deals with SNU-182. The assay can be described thus: Inhibition of TGFbeta1-induced epithelial-mesenchymal transition in human SNU182 cells assessed as reduction in MMP9 mRNA expression at 12.5 uM preincubated for 2 hrs followed by TGFbeta1 addition measured after 48 hrs by qRT-PCR method. The format is functional, cell-based. A digest of the protocol: as §2
For assay [14], the target named is T1, NF-kappa-B inhibitor alpha (Homo sapiens) (UniProt P25963).
T1 sequence (whole entry): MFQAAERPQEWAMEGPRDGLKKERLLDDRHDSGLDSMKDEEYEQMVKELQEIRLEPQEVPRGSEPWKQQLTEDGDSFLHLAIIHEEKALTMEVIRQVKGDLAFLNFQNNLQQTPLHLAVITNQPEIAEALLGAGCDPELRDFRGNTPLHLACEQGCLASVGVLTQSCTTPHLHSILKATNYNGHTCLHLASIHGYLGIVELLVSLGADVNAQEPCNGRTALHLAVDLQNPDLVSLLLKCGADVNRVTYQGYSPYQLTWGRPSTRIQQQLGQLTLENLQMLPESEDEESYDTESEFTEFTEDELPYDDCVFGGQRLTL
Kind of assay: Inhibition of TGFbeta1-induced IkB-alpha phosphorylation in human SNU182 cells at 20 to 40 uM preincubated for 2 hrs followed by TGFbeta1 addition measured after 120 mins in presence of zingerone by Western blot method. It is filed as cell-based. A digest of the protocol: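 SNU182 cells pretreated with the mixture (20 and 40 µM) for 2 h, then exposed to TGF-β1 for 120 min. IκB protein assessed by Western blot, with GAPDH loading control.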

Assay [15] deals with SNU-182. Kind of assay: Inhibition of TGFbeta1-induced epithelial-mesenchymal transition in human SNU182 cells assessed as reduction in MMP2 mRNA expression preincubated for 2 hrs followed by TGFbeta1 addition measured after 48 hrs in presence of zingerone by qRT-PCR method. The format is functional, cell-based. A digest of the protocol:
as §2

Assay [16] deals with Mothers against decapentaplegic homolog 2 (Homo sapiens) (UniProt Q15796). The assay can be described thus: Inhibition of TGFbeta1-induced SMAD2 phosphorylation in human SNU182 cells at 20 to 40 uM preincubated for 2 hrs followed by TGFbeta1 addition measured after 48 hrs in presence of zingerone by Western blot method. It is filed as cell-based. An outline of the steps:
as §1

Calls of active or inactive are those of the source. The calls are words filed in the database; no cut-off is given here.

Transcription factor Jun (Homo sapiens), sequence (P05412 whole entry): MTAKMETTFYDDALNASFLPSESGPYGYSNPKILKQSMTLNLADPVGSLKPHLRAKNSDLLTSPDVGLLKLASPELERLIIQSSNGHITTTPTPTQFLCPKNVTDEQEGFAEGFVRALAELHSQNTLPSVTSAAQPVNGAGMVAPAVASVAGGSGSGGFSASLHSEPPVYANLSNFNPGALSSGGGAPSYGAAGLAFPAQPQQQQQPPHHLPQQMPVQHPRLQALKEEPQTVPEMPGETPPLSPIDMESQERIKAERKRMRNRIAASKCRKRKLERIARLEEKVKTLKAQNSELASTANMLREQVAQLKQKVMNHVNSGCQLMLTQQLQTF

Take `COc1cc(CCC(C)=O)ccc1O`: the inhibition entry in assay [1], in assay [2], in assay [3] and in [4] was “Active” in each case. For the same molecule, the inhibition result in [5], in assay [7], in assay [8] and in [9] was “inactive” throughout. In assay [6], the “growth inhibition (GI)” value is “inactive”. The inhibition result in assay [10] was “Dose-dependent effect”.

Take `CCn1c2ccccc2c2cc(/C=C/C(=O)CCc3ccc(O)c(OC)c3)ccc21`: the inhibition result in [11] and in [15] was “Dose-dependent effect” throughout. The inhibition result in [12], in assay [14] and in assay [16] was “Active” throughout. The inhibition entry in assay [13] is “inactive”.

The record behind these values is ChEMBL document CHEMBL3992541, “Combined treatment with zingerone and its novel derivative synergistically inhibits TGF-β1 induced epithelial-mesenchymal transition, migration and invasion of human hepatocellular carcinoma cells” (2017).
